Measured values from article PMC11825259 (Heliyon, 2024).

Biological target: urease (Canavalia ensiformis, UniProt P07374)
Assay: In vitro kinetic assay
Format: biochemical, jack bean
Outline: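 Jack bean urease was run without and with several concentrations of the test compound, and the data were plotted as Lineweaver–Burk double-reciprocal plots. A secondary replot of Km against inhibitor concentration gave Ki. All data were in triplicate.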

Sequence of urease (P07374 whole entry, looked up): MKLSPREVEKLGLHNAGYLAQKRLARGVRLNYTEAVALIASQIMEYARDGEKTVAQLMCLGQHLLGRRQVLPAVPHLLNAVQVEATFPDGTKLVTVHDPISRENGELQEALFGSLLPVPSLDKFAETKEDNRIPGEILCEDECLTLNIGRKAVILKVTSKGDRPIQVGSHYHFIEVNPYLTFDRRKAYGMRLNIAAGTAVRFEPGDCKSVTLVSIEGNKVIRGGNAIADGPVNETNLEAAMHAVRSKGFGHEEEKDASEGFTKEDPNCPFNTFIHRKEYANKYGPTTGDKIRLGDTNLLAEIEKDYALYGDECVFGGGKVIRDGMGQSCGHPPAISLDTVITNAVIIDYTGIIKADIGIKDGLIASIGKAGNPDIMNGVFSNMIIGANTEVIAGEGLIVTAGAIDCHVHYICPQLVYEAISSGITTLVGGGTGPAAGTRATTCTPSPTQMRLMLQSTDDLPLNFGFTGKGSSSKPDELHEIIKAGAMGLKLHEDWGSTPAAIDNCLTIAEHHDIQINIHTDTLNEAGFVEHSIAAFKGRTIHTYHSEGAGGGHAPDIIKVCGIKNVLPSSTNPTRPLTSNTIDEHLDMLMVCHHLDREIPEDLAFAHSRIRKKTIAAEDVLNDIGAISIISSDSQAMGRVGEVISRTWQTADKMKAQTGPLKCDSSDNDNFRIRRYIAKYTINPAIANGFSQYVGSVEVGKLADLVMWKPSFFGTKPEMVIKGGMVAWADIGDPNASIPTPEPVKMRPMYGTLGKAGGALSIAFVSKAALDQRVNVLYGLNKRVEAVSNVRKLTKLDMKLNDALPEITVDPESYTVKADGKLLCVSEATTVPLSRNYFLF

- Ki: 1990 nM
- type of urease inhibition (Lineweaver-Burk plot): uncompetitive inhibitor
SMILES: Cc1cc(OCC(=O)N/N=C/c2ccc(OCc3cn(Cc4ccccc4)nn3)cc2)c2c(C)cc(=O)oc2c1 [13a, (E)-N'-(4-((1-Benzyl-1H-1,2,3-triazol-4-yl)methoxy)benzylidene)-2-((4,7-dimethyl-2-oxo-2H-chromen-5-yl)oxy)acetohydrazide]
